Measured values pooled from the literature.
Lines come from different studies, so protocols differ. Converted amounts (≈) assume the structure as drawn.

CC1(C)S[C@@H]2[C@H](NC(=O)[C@H](N)c3ccccc3)C(=O)N2[C@H]1C(=O)O
MIC50 (Enterococcus faecium; microbial growth; clinical isolate): 128 mg/L (≈ 366 µM)

C/C(=N\N=C(/C)c1c(O)c2ccccc2oc1=O)c1c(O)c2ccccc2oc1=O
MIC (Penicillium verrucosum; microbial growth, broth dilution; 48 h): 62.5 mg/L

O=c1[nH]c(CCl)nc2scc(-c3ccccc3F)c12
EC50 (Trypanosoma brucei; parasite growth, ATP luminescence; 48 h): 0.8 µM

CCOC(=O)c1cnc2c([N+](=O)[O-])cc(C(F)(F)F)cc2c1NC1CC1
EC50 (Trypanosoma brucei; parasite growth, resazurin; 72 h): > 10 µM

C=C[C@]1(C)C[C@@H](OC(=O)CS[C@@H]2C[C@H]3CC[C@@H](C2)N3C)[C@]2(C)[C@H](C)CC[C@]3(CCC(=O)[C@H]32)[C@@H](C)[C@@H]1O
MIC90 (Enterococcus faecium; microbial growth; clinical isolate): 128 mg/L

c1coc(Nc2ncnc3ccc(-c4cncc(N5CCOCC5)n4)cc23)n1
GI50 (Trypanosoma brucei; parasite growth, SYBR Green; 48 h): 25 µM

OC(Cn1cncn1)(Cn1cncn1)c1ccc(F)cc1F
MIC (Candida albicans; microbial growth, broth dilution; 14936; 48 h): 4 µM

Cc1c2c(nn1C)CSCc1cc(n(C)n1)CSc1cc(c3ccccc3c1)OCCCc1c(C(=O)O)n(C)c3c-2c(Cl)ccc13
MIC90 (Enterococcus faecium; microbial growth, broth dilution; clinical isolate): 25 µM

C[C@@H]1[C@H](O)[C@@H](C)/C=C/C=C/C=C/C=C/C=C/C=C/C=C/[C@H](O[C@@H]2O[C@H](C)[C@@H](O)[C@H](N)[C@@H]2O)C[C@@H]2O[C@](O)(C[C@@H](O)C[C@@H](O)[C@H](O)CC[C@@H](O)C[C@@H](O)CC(=O)O[C@H]1C)C[C@H](O)[C@H]2C(=O)O
MIC (Candida albicans; microbial growth, broth dilution; CGMCC2; 48 h): < 0.25 µM

CC(=O)NC[C@H]1CN(c2ccc(N3CCOCC3)c(F)c2)C(=O)O1
MIC90 (Enterococcus faecium; microbial growth; clinical isolate): 2 mg/L

CCCS(=O)(=O)Oc1ccc(C=NNC(=O)CSc2nc3c(C)cccc3c(=O)n2-c2ccccc2)cc1OC
inhibition zone (Candida albicans; microbial growth, well diffusion; 20 µg/mL): 4 mm

FC(F)(F)c1cc(Nc2ncnc3ccc(-c4cccc(N5CCOCC5)c4)cc23)ccc1Cl
GI50 (Trypanosoma brucei; parasite growth, SYBR Green; 48 h): 0.05 µM

O=c1[nH]c(CCl)nc2scc(-c3cccc(F)c3)c12
EC50 (Trypanosoma brucei; parasite growth, ATP luminescence; 24 h): 1.3 µM

CC(=O)N1CCN(c2ccc(OCC3COC(Cn4ccnc4)(c4ccc(Cl)cc4Cl)O3)cc2)CC1 (stereo not shown)
MIC (Candida albicans; microbial growth, broth dilution; SP3876; 48 h): 8 µM

c1cc(-c2ccc3ncnc(Nc4ncco4)c3c2)nc(N2CCOCC2)c1
GI50 (Trypanosoma brucei; parasite growth, SYBR Green; GAMBIENSE): 2.4 µM

CC1(C)S[C@@H]2[C@H](NC(=O)[C@H](N)c3ccccc3)C(=O)N2[C@H]1C(=O)O
MIC (Enterococcus faecium; microbial growth, broth dilution; ATCC19434; 12 h): 0.5 mg/L

c1cc(-c2ccc3ncnc(NC4CCOCC4)c3c2)cc(N2CCOCC2)c1
GI50 (Trypanosoma brucei; parasite growth, SYBR Green; 48 h): 3 µM

C/C(=N\NC(=O)/N=C(\C)c1c(O)c2ccccc2oc1=O)c1c(O)c2ccccc2oc1=O
MIC (Penicillium verrucosum; microbial growth, broth dilution; 48 h): 62.5 mg/L

CCOC(=O)c1cnc2c([N+](=O)[O-])cc(C(F)(F)F)cc2c1NCCCn1ccnc1
EC50 (Trypanosoma brucei; parasite growth, resazurin; 72 h): 8 µM

O=c1[nH]c(CCl)nc2scc(-c3ccc(F)cc3)c12
EC50 (Trypanosoma brucei; parasite growth, ATP luminescence; 48 h): 1.5 µM

c1cc(-c2ccc3ncnc(Nc4ncco4)c3c2)nc(N2CCOCC2)n1
GI50 (Trypanosoma brucei; parasite growth, SYBR Green; 48 h): 0.23 µM

CC(=O)N1CCN(c2ccc(OCC3COC(Cn4ccnc4)(c4ccc(Cl)cc4Cl)O3)cc2)CC1 (stereo not shown)
MIC (Penicillium verrucosum; microbial growth, broth dilution; 48 h): 3.9 mg/L

Clc1cccc(Nc2ncnc3ccc(-c4cccc(N5CCOCC5)c4)cc23)c1
GI50 (Trypanosoma brucei; parasite growth, SYBR Green; 48 h): 0.38 µM

C/C(=N\C1CCCCC1/N=C(\C)c1c(O)c2ccccc2oc1=O)c1c(O)c2ccccc2oc1=O (stereo not shown)
MIC (Penicillium verrucosum; microbial growth, broth dilution; 48 h): 62.5 mg/L

CN1CCN(c2cccc(-c3ccc4ncnc(Nc5ccc(Cl)c(Cl)c5)c4c3)c2)CC1
GI50 (Trypanosoma brucei; parasite growth, SYBR Green; 48 h): 0.29 µM

C/C(=N\C(=N)/N=C(\C)c1c(O)c2ccccc2oc1=O)c1c(O)c2ccccc2oc1=O
MIC (Penicillium verrucosum; microbial growth, broth dilution; 48 h): 125 mg/L

O=[N+]([O-])c1ccc(Nc2ncnc3ccc(-c4cccc(N5CCOCC5)c4)cc23)cc1C(F)(F)F
GI50 (Trypanosoma brucei; parasite growth, SYBR Green; GAMBIENSE): 0.013 µM

O=c1[nH]c(CCl)nc2scc(-c3ccccc3)c12
EC50 (Trypanosoma brucei; parasite growth, ATP luminescence; 48 h): 1.4 µM
